Data as given in ChEMBL document CHEMBL1132971, “New azolidinediones as inhibitors of protein tyrosine phosphatase 1B with antihyperglycemic properties” (J Med Chem, 2000).
The source made the active and inactive calls. The calls are words filed in the database; no cut-off is given here.

What was measured:
[1] = target: T1, Tyrosine-protein phosphatase non-receptor type 1 (Rattus norvegicus) (UniProt P20417); assay: Inhibition of PTPase (PTP1B) activity in rat hepatic membrane at 50 uM concentration, using pNPP as the substrate; assay type: cell membranes; conditions: Liver
T1 sequence (whole entry): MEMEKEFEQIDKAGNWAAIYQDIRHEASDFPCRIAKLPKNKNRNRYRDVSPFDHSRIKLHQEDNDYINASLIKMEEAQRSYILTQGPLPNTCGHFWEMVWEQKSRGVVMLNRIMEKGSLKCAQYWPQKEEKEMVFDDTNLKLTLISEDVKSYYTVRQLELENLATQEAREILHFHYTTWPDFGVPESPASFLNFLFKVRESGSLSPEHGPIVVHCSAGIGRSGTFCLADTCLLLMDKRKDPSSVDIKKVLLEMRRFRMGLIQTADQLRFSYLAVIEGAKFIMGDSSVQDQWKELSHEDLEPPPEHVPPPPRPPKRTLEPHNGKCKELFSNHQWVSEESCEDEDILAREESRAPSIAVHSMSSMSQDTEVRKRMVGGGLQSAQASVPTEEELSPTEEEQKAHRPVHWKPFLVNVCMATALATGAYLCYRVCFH
Method in brief: (§1)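 Liver membranes from male Sprague-Dawley rats (100-150 g), about 30 µg protein per well. Preincubated 10 min at 37 °C with compound in 1.25% DMSO in 50 mM HEPES pH 7.4. Then 6.33 mM pNPP for 30 min at 37 °C, stopped with NaOH. p-Nitrophenol read at 410 nm. Run in triplicate. Reported as percent of untreated control.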

[2] = target: T2, Tyrosine-protein phosphatase non-receptor type 1 (Homo sapiens, UniProt P18031); assay: Concentration required to inhibit PTPase activity, recombinant Protein Tyrosine Phosphatase 1b as the enzyme
T2 sequence (P18031 whole entry): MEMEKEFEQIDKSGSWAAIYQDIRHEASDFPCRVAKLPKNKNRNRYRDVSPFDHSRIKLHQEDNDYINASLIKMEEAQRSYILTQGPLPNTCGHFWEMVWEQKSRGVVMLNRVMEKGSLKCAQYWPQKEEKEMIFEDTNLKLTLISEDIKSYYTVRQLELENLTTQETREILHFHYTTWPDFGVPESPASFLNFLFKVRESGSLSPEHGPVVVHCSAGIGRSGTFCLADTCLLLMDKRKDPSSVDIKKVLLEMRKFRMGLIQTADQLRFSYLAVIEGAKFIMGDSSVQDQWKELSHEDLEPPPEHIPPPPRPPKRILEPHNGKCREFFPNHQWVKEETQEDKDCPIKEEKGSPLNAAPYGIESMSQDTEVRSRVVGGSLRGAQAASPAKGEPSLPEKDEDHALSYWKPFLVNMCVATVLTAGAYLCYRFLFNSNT
Method in brief: (§2)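 Rat recombinant PTP1B in 33 mM TRIS-HCl, 2 mM EDTA, 50 mM β-mercaptoethanol, pH 7.4 (about 1000-2000 nmol/min/mg). Preincubated 10 min at 37 °C with or without compound in HEPES buffer pH 7.4. Released phosphate read by malachite green-ammonium molybdate at 650 nm against a phosphate standard. Quadruplicates. IC50 by four-parameter logistic fit.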

[3] = test system: Mus musculus; assay: Evaluated in vivo for their ability to decrease plasma glucose levels in diabetic C57BL/KsJ db/db mouse at a dose 100 mg/kg/day. *p indicates <0.05; assay type: functional
Method in brief: (§3)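 Mice dosed orally once daily for 4 days; plasma glucose and insulin measured and expressed as percent change versus a vehicle-treated group (mean ± SE, 4-6 mice/group). NS is generally less than -15% change. Significance is versus vehicle-treated mice.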

[4] = target: T3, Tyrosine-protein phosphatase non-receptor type 1 (Mus musculus) (UniProt P35821); assay: In vivo ability to decrease plasma glucose levels in diabetic C57BL/KsJ ob/ob mouse at a dose 100 mg/kg/day; assay type: functional, organism-based
T3 sequence (whole entry): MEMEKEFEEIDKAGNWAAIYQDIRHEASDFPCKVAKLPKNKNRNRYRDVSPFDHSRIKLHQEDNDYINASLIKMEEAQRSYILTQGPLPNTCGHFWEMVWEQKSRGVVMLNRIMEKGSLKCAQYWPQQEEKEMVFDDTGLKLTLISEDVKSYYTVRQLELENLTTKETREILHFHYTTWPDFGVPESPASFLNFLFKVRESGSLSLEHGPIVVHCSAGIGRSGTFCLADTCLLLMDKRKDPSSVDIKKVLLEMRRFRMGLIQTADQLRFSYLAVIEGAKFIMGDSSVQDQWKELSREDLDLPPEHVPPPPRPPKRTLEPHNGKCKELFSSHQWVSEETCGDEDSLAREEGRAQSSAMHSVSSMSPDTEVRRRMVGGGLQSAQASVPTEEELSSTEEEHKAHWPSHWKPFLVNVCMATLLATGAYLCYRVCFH
Method in brief: (§4)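 Diabetic db/db or ob/ob mice dosed orally once daily for 4 days. Plasma glucose and insulin reported as percent change from a vehicle-treated group. 4-6 mice per group. Significance set at p < 0.05 or p < 0.01 versus vehicle; NS means generally less than -15% change.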

[5] = target: T1, Tyrosine-protein phosphatase non-receptor type 1 (Rattus norvegicus); assay: Inhibition of PTPase activity using recombinant r-PTP1B as the enzyme and IR-triphosphopeptide as substrate at 10 uM
Method in brief: (§5)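 Recombinant rat PTP1B (human 321-aa form assayed the same way), activity about 1000-2000 nmol/min/mg, preincubated with compound for 10 min at 37 °C in HEPES pH 7.4. The reaction is started with 50 µM triphosphorylated insulin receptor 1142-1153 dodecapeptide and run 30 min at 37 °C. Released phosphate read by malachite green-molybdate at 650 nm, in quadruplicate. Result is percent inhibition versus control.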

[6] = target: T3, Tyrosine-protein phosphatase non-receptor type 1 (Mus musculus); assay: Ability to decrease plasma insulin levels in mouse at a dose 100 mg/kg/day; assay type: functional, organism-based; method in brief: as §4
[7] = target: T4, Tyrosine-protein phosphatase non-receptor type 1 (Rattus norvegicus, UniProt P20417); assay: Inhibition of PTPase activity in rat hepatic membrane at a concentration of 50 uM using pNPP as the substrate; assay type: cell membranes, Liver; method in brief: as §1
T4 sequence (P20417 whole entry): T1 sequence (whole entry)

[8] = target: T1, Tyrosine-protein phosphatase non-receptor type 1 (Rattus norvegicus); assay: Inhibition of PTPase activity using recombinant r-PTP1B as the enzyme and IR-triphosphopeptide as substrate at 50 uM; method in brief: as §2
[9] = target: T4, Tyrosine-protein phosphatase non-receptor type 1; assay: Inhibition of PTPase activity using recombinant r-PTP1B as the enzyme and IR-triphosphopeptide as substrate; method in brief: as §2
[10] = test system: Mus musculus; assay: Evaluated in vivo for their ability to decrease plasma glucose levels in diabetic C57BL/KsJ db/db mouse at a dose 100 mg/kg/day; NS is non significant; assay type: functional, organism-based; method in brief: as §4
[11] = target: T4, Tyrosine-protein phosphatase non-receptor type 1; assay: Inhibition of PTPase activity using recombinant r-PTP1B and IR-triphosphopeptide as substrate; ND is no data.; method in brief: as §2
[12] = test system: Mus musculus; assay: Evaluated in vivo for their ability to decrease plasma glucose levels in diabetic C57BL/KsJ ob/ob mouse at a dose 100 mg/kg/day, **p indicates <0.01; assay type: functional; method in brief: as §3
[13] = test system: Mus musculus; assay: Evaluated for their ability to decrease plasma insulin levels in mouse at a dose 100 mg/kg/day, **p indicates <0.01; assay type: functional; method in brief: as §4
[14] = target: T4, Tyrosine-protein phosphatase non-receptor type 1; assay: Inhibition of PTPase activity using recombinant Protein-tyrosine phosphatase 1B and IR-triphosphopeptide as substrate; ND is no data.
[15] = target: T1, Tyrosine-protein phosphatase non-receptor type 1 (Rattus norvegicus); assay: Inhibition of Protein-tyrosine phosphatase 1B activity in rat hepatic membrane at a concentration of 50 uM using pNPP as the substrate; assay type: cell membranes; conditions: Liver; method in brief: as §1
[16] = test system: Mus musculus; assay: Evaluated in vivo for their ability to decrease plasma glucose levels in diabetic C57BL/KsJ db/db mouse at a dose 100 mg/kg/day, *p indicates <0.05; assay type: functional; method in brief: as §3
[17] = target: T1, Tyrosine-protein phosphatase non-receptor type 1 (Rattus norvegicus); assay: Inhibition of PTPase activity using recombinant Protein-tyrosine phosphatase 1B as the enzyme and IR-triphosphopeptide as substrate at 50 uM; method in brief: as §5
[18] = test system: Mus musculus; assay: Evaluated in vivo for their ability to decrease plasma glucose levels in diabetic C57BL/KsJ db/db mouse at a dose 100 mg/kg/day.,*p indicates <0.05; assay type: functional; method in brief: as §3

Row | SMILES | inhibition [1] [%] | IC50 [2] [nM] | Decrease [4] | Decrease [6] | other results
1 | CCCC/C(=C\Cn1oc(=O)n(CC(=O)O)c1=O)c1cccc(Oc2cc(Cl)cc(Cl)c2)c1 | 63 | 1300 | – | – | –
2 | Cc1oc(-c2ccc(C(F)(F)F)cc2)nc1COc1cccc(C2CC2Cn2oc(=O)[nH]c2=O)c1 (stereo not given) | 51 | – | Not significant | Not significant | Decrease [3]: 36%; inhibition [5]: 28%
3 | CCCC/C(=C\Cn1oc(=O)[nH]c1=O)c1cccc(OCc2nc(-c3ccc(C(F)(F)F)cc3)oc2-c2ccccc2)c1 | 76 | 370 | – | – | –
4 | Cc1oc(-c2ccc(C(F)(F)F)cc2)nc1COc1cccc(/C(=C/Cn2oc(=O)[nH]c2=O)c2ccc(Cl)cc2)c1 | – | – | Not significant | Not significant | Inhibition % [7]: 27%; inhibition [8]: 1.4%
5 | C/C(=C\Cc1nnn[nH]1)c1cccc(OCc2nc(-c3ccc(OC(F)(F)F)cc3)oc2C)c1 | 29 | 13000 | – | – | –
6 | CCCCCCCC/C(=C/Cn1oc(=O)n(CC(=O)O)c1=O)c1cccc(OCc2nc(-c3ccc(C(F)(F)F)cc3)oc2C)c1 | 57 | 160 | – | – | –
7 | CCCCc1oc2ccccc2c1COc1cccc(/C(C)=C/Cn2oc(=O)[nH]c2=O)c1 | – | – | – | – | Inhibition % [7]: 33%; IC50 [9]: 2700 nM
8 | Cc1oc(-c2ccc(C(F)(F)F)cc2)nc1COc1cccc(/C=C/Cn2oc(=O)[nH]c2=O)c1 | 49 | – | Not significant | Not significant | Decrease [10]: inactive; IC50 [11]: Not significant
9 | CCCC/C(=C\Cn1oc(=O)n(CC(=O)O)c1=O)c1cccc(OCc2cc(Cl)cc(Cl)c2)c1 | 31 | 48000 | – | – | –
10 | CCCCCCCCC(=CCn1oc(=O)n(CC(=O)O)c1=O)c1cccc(OCc2nc(-c3ccc(C(F)(F)F)cc3)oc2C)c1 | 64 | 120 | – | – | –
11 | Cc1oc(-c2ccc(C(F)(F)F)cc2)nc1COc1cccc(/C(=C/Cn2oc(=O)[nH]c2=O)c2ccc(F)cc2)c1 | – | – | – | – | Decrease [12]: 34%; Decrease [13]: 38%; Inhibition % [7]: 28%; inhibition [8]: 1.2%
12 | C/C(Cn1oc(=O)[nH]c1=O)=C(\C)c1cccc(OCc2nc(-c3ccc(C(F)(F)F)cc3)oc2C)c1 | – | – | Not significant | Not significant | Decrease [10]: inactive; IC50 [14]: Not significant; inhibition [15]: 54%
13 | CC/C(=C/Cn1oc(=O)[nH]c1=O)c1cccc(OCc2nc(-c3ccc(C(F)(F)F)cc3)oc2C)c1 | – | – | Not significant | Not significant | Decrease [16]: 65%; inhibition [17]: 80%; inhibition [15]: 56%
14 | C/C(=C\CC1OC(=O)NC1=O)c1cccc(OCc2nc(-c3ccc(OC(F)(F)F)cc3)oc2C)c1 (stereo not given) | 27 | – | Not significant | Not significant | Decrease [3]: 40%; IC50 [9]: 46000 nM
15 | CCCC/C(=C\Cn1oc(=O)[nH]c1=O)c1cccc(Oc2cc(Cl)cc(Cl)c2)c1 | – | – | – | – | Inhibition % [7]: 23%; IC50 [9]: 1600 nM
16 | C/C(=C\Cn1oc(=O)[nH]c1=O)c1cccc(OCc2nc(-c3ccccc3)oc2C)c1 (stereo in doubt; 67) | – | – | – | – | Decrease [12]: 30%; Decrease [16]: 28%; Decrease [13]: 75%; IC50 [14]: Not significant
17 | CC/C(=C\c1cccc(OCc2nc(-c3ccc(C(F)(F)F)cc3)oc2C)c1)n1oc(=O)[nH]c1=O | 58 | – | Not significant | Not significant | Decrease [18]: 24%; IC50 [11]: Not significant
18 | C/C(=C\Cn1oc(=O)[nH]c1=O)c1ccc(OCCc2nc(-c3ccc(C(F)(F)F)cc3)oc2C)cc1 | 63 | – | Not significant | Not significant | Decrease [10]: inactive; IC50 [9]: 1600 nM
19 | Cc1oc(-c2ccc(C(F)(F)F)cc2)nc1COc1cccc(/C(=C/Cn2oc(=O)n(CC(=O)O)c2=O)c2ccccc2)c1 | 24 | 850 | – | – | –
20 | CCC/C(=C/Cn1oc(=O)[nH]c1=O)c1cccc(OCc2nc(-c3ccc(C(F)(F)F)cc3)oc2C)c1 | 58 | – | Not significant | Not significant | Decrease [18]: 55%; IC50 [11]: Not significant
